The text below walks through data of ChEMBL document CHEMBL1155584, “Bioactive compounds from Psorothamnus junceus” (J Nat Prod, 2000).

Converted amounts (≈) assume the structure as drawn.

Format in all cases: functional
For one assay, the system named is A549. Nature of the assay: Cytotoxicity against human A549 cells by MTT assay. Put shortly: (§1)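 Human tumour lines (A-549 lung carcinoma, MCF-7 breast carcinoma, HT-29 colon adenocarcinoma, SK-MEL-5 melanoma from an axillary node metastasis, Malme-3M melanoma from a lung metastasis) tested with a standard MTT protocol. Adriamycin served as the positive control. Results are reported as GI50.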
(Tetrazolium dyes change colour on reduction, which living cells bring about.)

The next assay relates to Malme-3M. Kind of assay: Cytotoxicity against human MALME-3M cells by MTT assay. An outline of the steps:
as §1

The next assay deals with MCF7. Kind of assay: Cytotoxicity against human MCF7 cells by MTT assay. Put shortly: as §1
The next assay has as its system HT-29. Nature of the assay: Cytotoxicity against human HT29 cells by MTT assay. An outline of the steps:
as §1

The test system of the next assay is SK-MEL-5. Kind of assay: Cytotoxicity against human SK-MEL-5 cells by MTT assay. An outline of the steps:
as §1

The GI50 is the concentration that inhibits growth by half. A high value points to lower sensitivity of the cells. Turning to `COC1=C(C)C(=O)C(C)(C)C(=O)/C1=C1\C=Cc2ccccc2O1` [DALRUBONE], the GI50 in the assay on A549 is 0.2 µg/mL (≈ 0.644 µM); in the assay with Malme-3M it was 2 µg/mL (≈ 6.44 µM); in the assay with MCF7 it was 1 µg/mL (≈ 3.22 µM); in the assay on HT-29, 0.02 µg/mL (≈ 0.0644 µM); with SK-MEL-5 it was 0.4 µg/mL (≈ 1.29 µM).

For the compound `COc1cccc2c1C(=O)c1c(O)c3c(c(O)c1C2=O)C[C@@](O)(C(=O)CO)C[C@@H]3O[C@H]1C[C@H](N)[C@H](O)[C@H](C)O1` [DOXORUBICIN], the 50% growth inhibitory concentration (GI50) with A549 was determined as 0.04 µg/mL (≈ 0.0736 µM); with Malme-3M it was 0.1 µg/mL (≈ 0.184 µM); with MCF7 it was 0.2 µg/mL (≈ 0.368 µM); with HT-29, 0.06 µg/mL (≈ 0.11 µM); in the assay on SK-MEL-5, 0.03 µg/mL (≈ 0.0552 µM).

For the compound `CC1(C)C(=O)C(=C2C=Cc3ccccc3O2)C(=O)C(C)(C)C1=O` [EMORYDONE], the GI50 in the assay on A549 was 3 µg/mL (≈ 9.67 µM); in the assay on Malme-3M, 1 µg/mL (≈ 3.22 µM); with MCF7, 3 µg/mL (≈ 9.67 µM); in the assay with HT-29, 4 µg/mL (≈ 12.9 µM); in the assay on SK-MEL-5, 3 µg/mL (≈ 9.67 µM).

In the case of `CC(=O)C1=c2oc3c(c2Oc2ccccc21)C(=O)C(C)(C)C(=O)C=3C` [PSOROTHAMNONE A], the GI50 in the assay with A549 was 40 µg/mL (≈ 119 µM); with Malme-3M, 60 µg/mL (≈ 178 µM); in the assay with MCF7, 60 µg/mL (≈ 178 µM); in the assay with HT-29 it was 50 µg/mL (≈ 149 µM); in the assay with SK-MEL-5, 20 µg/mL (≈ 59.5 µM).

As to `CC1=c2oc3c(c2C(=O)C(C)(C)C1=O)Oc1ccccc1C=3` [PSOROTHAMNONE B], the GI50 in the assay on A549 was determined as 30 µg/mL (≈ 102 µM); in the assay on Malme-3M, 40 µg/mL (≈ 136 µM); with MCF7, 40 µg/mL (≈ 136 µM); in the assay with HT-29 it was 30 µg/mL (≈ 102 µM); in the assay with SK-MEL-5, 40 µg/mL (≈ 136 µM).
